Peptide text beside a SMILES is read from it.
These compounds were tested on reserpine-induced hypothermia mice (assay: Antagonistic effect on reserpine-induced hypothermia in mice). Conditions: mice, p.o.; data not shown or compared with 64.
Format: in vivo
Method in brief: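 Male ddY mice (bought at 6 weeks, 1-week quarantine, ~25 °C). Reserpine 3 mg/kg s.c.; mice with rectal temperature ≤30 °C about 18 h later were used. Test compound in saline p.o. at 5 μmol/kg, TRH at 50 μmol/kg, saline controls. Rectal temperature by thermistor before and up to 7 h post-dose. Trapezoidal AUC0–7h, with saline AUC subtracted. Mean ± SD, ≥3 animals.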

Row | SMILES | CNS effect (reserpine-induced hypothermia), in words, SAR comparison
1 | C[C@H]1OC(=O)N(Cc2ccccc2)[C@@H]1C(=O)N[C@@H](Cc1cscn1)C(=O)N1CCC[C@H]1C(N)=O [Compound 61, {[(4S,5R)-3-Benzyl-5-Methyl-2-oxooxazolidine-4-carbonyl]-3-(thiazol-4-yl)-L-alanyl}-L-prolinamide] | decreased the CNS effects
2 | C[C@@H]1OC(=O)N[C@@H]1C(=O)N[C@@H](Cc1cncs1)C(=O)N1CCC[C@H]1C [Compound 71, 1-{N-[(4S,5S)-(5-Methyl-2-oxooxazolidine-4-yl)carbonyl]-3-(thiazol-5-yl)-L-alanyl}-(2R)-2-methylpyrrolidine] | less than that of 64
3 | NC(=O)[C@@H]1CCCN1C(=O)[C@H](Cc1cscn1)NC(=O)[C@@H]1COC(=O)N1 [Compound 58, {[(4S)-(2-Oxooxazolidine-4-yl)carbonyl]-3-(thiazol-4-yl)-L-alanyl}-L-prolinamide] | maintained
4 | C[C@H]1OC(=O)N[C@@H]1C(=O)N[C@@H](Cc1cncs1)C(=O)N1CCC[C@H]1C(N)=O [Compound 62] | less than that of 64
5 | NC(=O)[C@@H]1CSCN1C(=O)[C@H](Cc1cscn1)NC(=O)[C@@H]1CCC(=O)N1 [Compound 57, 3-{N-L-Pyroglutamyl-[3-(thiazol-4-yl)-L-alanyl]}-(4R)-4-thiazolidinecarboxamide] (HELM PEPTIDE1{[Glp].[O=C([C@H](Cc1cscn1)N[*:1])[*:2]].[O=C([C@@H]1CSCN1[*:1])[*:2]].[am]}$$$$V2.0) | less than that of 64
6 | NC(=O)[C@@H]1CCCN1C(=O)[C@H](Cc1cncs1)NC(=O)[C@@H]1CCC(=O)N1 [Compound 56, L-Pyroglutamyl-[3-(thiazol-5-yl)-L-alanyl]-L-prolinamide] | less than that of 64
7 | C[C@@H]1OC(=O)N[C@@H]1C(=O)N[C@@H](Cc1cscn1)C(=O)N1CCC[C@H]1C(=O)OCc1ccccc1 [Compound 74, {[(4S,5S)-5-Methyl-2-oxooxazolidine-4-carbonyl]-3-(thiazol-4-yl)-L-alanyl}-L-proline Benzyl Ester] | less than that of 64
8 | C[C@H]1OC(=O)N(C)[C@@H]1C(=O)N[C@@H](Cc1cscn1)C(=O)N1CCC[C@H]1C(N)=O [Compound 60, {[(4S,5R)-3,5-Dimethyl-2-oxooxazolidine-4-carbonyl]-3-(thiazol-4-yl)-L-alanyl}-L-prolinamide] | decreased the CNS effects
9 | C[C@@H]1OC(=O)N[C@@H]1C(=O)N[C@@H](Cc1c[nH]cn1)C(=O)N1CCC[C@H]1C [Compound 72, 1-{N-[(4S,5S)-(5-Methyl-2-oxooxazolidine-4-yl)carbonyl]-L-histidyl}-(2R)-2-methylpyrrolidine] | less than that of 64
10 | C[C@H]1OC(=O)N[C@@H]1C(=O)N[C@@H](Cc1cscn1)C(=O)N1CSC[C@H]1C(N)=O [Compound 63, 3-{N-[(4S,5R)-(5-Methyl-2-oxooxazolidine-4-yl)carbonyl]-3-(thiazol-4-yl)-L-alanyl}-(4R)-4-thiazolidinecarboxamide] | less than that of 64

Reference: PMC6217654 (ACS Omega, 2018)
